ChEMBL document CHEMBL1126837, “Inhibitors of acyl-CoA:cholesterol acyltransferase. 5. Identification and structure-activity relationships of novel beta-ketoamides as hypocholesterolemic agents” (J Med Chem, 1993)
pIC50: −log10 of the molar value.

Experiments:
Rattus norvegicus [1] = assay: Tested for percentage change in total cholesterol in cholic acid (0.5%)-cholesterol (1.5%) -peanut oil (5.5%)-fed rats at 30 mg/kg; assay type: functional
How it was run: (§1)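 Male Sprague-Dawley rats (200-225 g) got a single oral gavage at 4 p.m. The compound was suspended in 1.5% carboxymethylcellulose/0.2% Tween-20 in water; controls got vehicle. Rats then fed ad libitum overnight on chow with 5.5% peanut oil, 1.5% cholesterol and 0.5% cholic acid. Blood was taken by cardiac puncture under ether at 8 a.m. Serum total cholesterol is given as % change versus vehicle controls (unpaired two-tailed t-test, p<0.05).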

O-acyltransferase = O-acyltransferase (Oryctolagus cuniculus, UniProt G1SFD9); assay: In vitro inhibition of Acyl coenzyme A:cholesterol acyltransferase in intestinal microsomes isolated from cholesterol-fed rabbits; assay type: functional, Intestine
How it was run: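 Intestinal microsomes from cholesterol-fed rabbits were incubated with the compound and [1-14C]oleoyl-CoA as substrate. IC50 is the micromolar concentration giving 50% inhibition of enzyme activity. Each determination was done in triplicate.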

Rattus norvegicus [2] = assay: Tested for percentage change in total cholesterol in cholic acid (0.5%)-cholesterol (1.5%) -peanut oil (5.5%)-fed rats at 3 mg/kg; assay type: functional; how it was run: as §1

Chain of O-acyltransferase (G1SFD9 1-524): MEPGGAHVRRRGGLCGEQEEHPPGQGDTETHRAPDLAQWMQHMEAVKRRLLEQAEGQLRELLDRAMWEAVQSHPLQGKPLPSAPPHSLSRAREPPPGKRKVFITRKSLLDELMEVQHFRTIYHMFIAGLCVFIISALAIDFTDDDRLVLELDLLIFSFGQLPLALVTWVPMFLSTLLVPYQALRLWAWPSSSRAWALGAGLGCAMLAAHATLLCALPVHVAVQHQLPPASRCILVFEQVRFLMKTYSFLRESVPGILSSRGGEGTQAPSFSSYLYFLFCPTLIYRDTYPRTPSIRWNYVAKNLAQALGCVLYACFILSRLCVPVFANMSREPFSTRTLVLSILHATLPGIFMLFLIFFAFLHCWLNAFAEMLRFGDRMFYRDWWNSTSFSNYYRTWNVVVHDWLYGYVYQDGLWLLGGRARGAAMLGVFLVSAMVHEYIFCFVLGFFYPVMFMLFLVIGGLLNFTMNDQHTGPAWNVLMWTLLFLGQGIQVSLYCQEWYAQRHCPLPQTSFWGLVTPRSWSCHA

Structure (SMILES)	pIC50 (O-acyltransferase)	Change (Rattus norvegicus [1]) [%]	Change (Rattus norvegicus [2]) [%]
CCCCCCCCCCC(=O)CC(=O)Nc1c(C(C)C)cccc1C(C)C	7.22	-30	–
CCCCCCCC1CCC(C(=O)Nc2c(C(C)C)cccc2C(C)C)C(=O)O1 (stereo unspecified)	6.47	-11	–
CC(C)c1cccc(C(C)C)c1NC(=O)CC(=O)C(c1ccccc1)c1ccccc1	7.46	-65	-21
CC(C)c1cccc(C(C)C)c1NC(=O)C/C(CC(c1ccccc1)c1ccccc1)=N\O	6.68	-1	0
CCCCCCCCCC(=O)CC(=O)Nc1c(C(C)C)cccc1C(C)C	7.01	-54	-5
CCCCCCCCCCCC(=O)C(C)(C)C(=O)N(C)c1c(C(C)C)cccc1C(C)C	6.00	-60	0
CC(C)c1cccc(C(C)C)c1NC(=O)CC(=O)CC(c1ccccc1)c1ccccc1	7.36	-43	-23
CCCCCCCCCCCC(=O)C(C)(C)C(=O)N(C)c1c(OC)cc(OC)cc1OC	–	-40	–
CCCCCCCC1CC(C(=O)Nc2c(C(C)C)cccc2C(C)C)C(=O)O1 (stereo unspecified)	–	-26	–
CC(C)c1cccc(C(C)C)c1NC(=O)CC(=O)CCCCCCCCCCOC1CCCCO1 (stereo unspecified)	7.24	-67	-17
CCCCCCCCCCCC(=O)CC(=O)Nc1c(OC)cc(OC)cc1OC	6.82	-31	–
CCCCCCC1CCC(C(=O)Nc2c(C(C)C)cccc2C(C)C)C(=O)O1 (stereo unspecified)	–	-43	–

Further molecules by rising pIC50 (O-acyltransferase), results first:

pIC50 (O-acyltransferase)	Structure (SMILES)	Change (Rattus norvegicus [1]) [%]	Change (Rattus norvegicus [2]) [%]
5.46	CC(C)c1cccc(C(C)C)c1NC(=O)CC(O)CC(c1ccccc1)c1ccccc1 (stereo unspecified)	-10	–
6.09	CC(C)c1cccc(C(C)C)c1NC(=O)CC(=O)c1ccccc1	-4	0
6.43	CCCCCCCCCCCC(=O)C(C)(C)C(=O)Nc1c(OC)cc(OC)cc1OC	-44	0
6.64	CC(C)c1cccc(C(C)C)c1NC(=O)CC(=O)CCCCCCCCCCO	-29	-2
7.16	CCCCCCCCCCCC(=O)CC(=O)Nc1c(C(C)C)cccc1C(C)C	-43	-25
7.28	CCCCCCCCCCCCC1CC(C(=O)Nc2c(C(C)C)cccc2C(C)C)C(=O)N1 (stereo unspecified)	-20	–
7.62	CCCCCCCCCCCCCCC(=O)CC(=O)Nc1c(C(C)C)cccc1C(C)C	-57	-34
7.66	CCCCCCCCCCCCC1CCCC(C(=O)Nc2c(C(C)C)cccc2C(C)C)C(=O)N1 (stereo unspecified)	-47	–
7.96	CCCCCCCCCCCCC(=O)CC(=O)Nc1c(C(C)C)cccc1C(C)C	-56	-31
7.96	CC(C)c1cccc(C(C)C)c1NC(=O)CC(=O)C1(c2ccccc2)CCCC1	-37	–
8.22	CCCCCCCCCCCCCC(=O)CC(=O)Nc1c(C(C)C)cccc1C(C)C	-66	-38
